In the library only some 12% were active in any assay of this set; here they are far more common.
WT yeast gro inh – growth inhibition of WT yeast, mitochondrial fusion screen; mitochondrial fusion phenotypic screen, WT strain; inhibition, % at 10 µM; hit rate 2.1% among 190,000; AID 1362; in the data active = inhibition above about 58%; tested in S. cerevisiae
Diaph inh CS – inhibits diaphorase or chemically oxidizes, flagging diaphorase assay artifacts; diaphorase resazurin-to-resorufin fluorescence, NADH, 16 min; bacterial (C. kluyveri) enzyme, not human; inhibition, % at 20 µM; hit rate 0.69% among 190,000; AID 1217;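 active = primary screen inhibition at 20 µM above a set limit, cut at about 50% in these data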;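 note: plate controls were DMSO with full reaction for no effect and wells lacking NADH for full effect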
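Test system: bacterial diaphorase enzyme (C. kluyveri); Quantity: 0.14 U/mL diaphorase, enzyme working solution; Times: reaction incubation of 16 min at room temperature; Measured by: fluorescence of resorufin formed from resazurin, Ex 544/Em 590 nm; Benchmarks: positive control minus NADH, DMSO neutral control.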
ROMK mod – modulates human ROMK potassium channel activity. P48048. B-score at 10 µM. hit rate 2% among 130,000. AID 1918. Tet-inducible ROMK, thallium flux fluorescence; actives lie on both sides;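 active = signal ratio slope over the read window, or its plate-corrected B-score, at least 3 SD from the plate mean, either direction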;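 note: B-score of the F/F0 ratio slope over 7 to 12 s after thallium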
Target sequence (P48048 whole entry, looked up): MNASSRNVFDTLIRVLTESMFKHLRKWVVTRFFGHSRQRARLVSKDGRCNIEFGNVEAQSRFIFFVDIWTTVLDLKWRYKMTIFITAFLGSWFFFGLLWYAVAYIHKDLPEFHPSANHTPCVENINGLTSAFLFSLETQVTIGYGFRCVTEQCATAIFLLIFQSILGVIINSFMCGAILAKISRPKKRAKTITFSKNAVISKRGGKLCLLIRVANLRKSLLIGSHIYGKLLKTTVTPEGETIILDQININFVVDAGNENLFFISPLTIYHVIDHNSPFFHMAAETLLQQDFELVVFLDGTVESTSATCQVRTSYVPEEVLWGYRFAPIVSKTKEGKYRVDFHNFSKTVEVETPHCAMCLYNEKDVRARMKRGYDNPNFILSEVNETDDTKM
L major viab – reduces viability of Leishmania major promastigotes. inhibition, % at 10 µM. resazurin fluorescence viability. AID 1063. hit rate 9% among 200,000; in the data active = inhibition above about 50%;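 note: promastigotes grown with compound for 44 hours at 28 °C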
Cl transport mod – KCC2 (human) Cl- transport modulation; Q9H2X9; KCC2 cells, thallium flux FluoZin-2 fluorescence; B-score of Tl+ flux slope (higher = more flux/activation; lower = inhibition) at 10 µM; hit rate 2.2% among 190,000; AID 1456;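 active = thallium flux slope and its plate-corrected score both differing from the plate sample mean at a set confidence after two filtering rounds, in either direction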;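 note: slope of fluorescence scaled to starting intensity during 10 to 20 s after thallium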
Diaphorase act – counter-screen for diaphorase-based assays: diaphorase activators and chemical reducers | Diaphorase/resazurin coupled assay, resorufin fluorescence, 16 min; stronger effect = higher value; 1 = vehicle wells, 0 = NADH-free wells | AID 1229 | activation factor at 20 µM | hit rate 0.005% among 190,000;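 active = diaphorase activity raised at least twofold by the compound at 20 µM; inactive = activation factor below 2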
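Material: Clostridium kluyveri diaphorase, purified enzyme; Quantity: enzyme 0.07 U/mL final; Medium: HEPES pH 7.4 buffer with MgCl2 and Tween 20; Dosing: single compound dose of 20 µM, 1% DMSO final; Schedule: 16 min reaction at room temperature; Measured by: red resorufin fluorescence at 544/590 nm excitation/emission.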
* marks the source's active call; other numbers are inactive results; nt = no result shown.

SMILES	WT yeast gro inh	Diaph inh CS	ROMK mod	L major viab	Cl transport mod	Diaphorase act
C=CCN(c1ccccc1Cl)S(=O)(=O)c1cccc(C(=O)NCCc2ccc(OC)cc2)c1	7	17	-0.23	64*	-0.9	0.8
Cc1ccc(/C=C(\NC(=O)c2ccccc2)C(=O)N2CCCC2C(=O)O)cc1 (configuration not stated)	1	14	-0.44	-7	0.23	0.9
CC1CC(C)C[N+](=C2C=C(N3CCCC3)CC(C)(C)C2)C1 (configuration not stated)	6	8	0.16	100*	1.7	0.9
C=CCOc1c(Br)cc(CNn2nnnc2N)cc1OCC	8	3	2.7	10	0.22	1
CCCn1c(NC(=O)c2ccccc2)nc2ccccc21	-5	7	nt	41	9.9*	0.9
CCOC(=O)C1(CCOc2ccccc2)CCN(Cc2nccn2CC)CC1	19	15	-1.3	31	0.15	0.8
CC(C)COc1ccc(-c2nnc(-c3ccncc3)o2)cc1	13	-2	nt	0	1.9	1
Oc1ccc(C=Nc2ccc3ncccc3c2)c(O)c1	42	68*	0.16	93*	-0.97	0.3
CCc1ccc2[nH]c(O)c(N=NC3=NC(=O)CS3)c2c1	nt	nt	-0.81	nt	-0.46	nt
Cc1cc(C(=O)COC(=O)c2ccc([N+](=O)[O-])o2)c(C)n1CC1CCCO1 (configuration not stated)	43	4	0.054	82*	-0.79	1
Cc1cc(C(=O)COc2cccc3cccnc23)c(C)n1C	-18	44	nt	-4	-0.67	0.6
Cc1[nH]c(-c2ccccn2)nc(=S)c1Cl	nt	nt	3.5*	nt	63*	nt
COCCOc1cc(-n2ccnc2SC)c(Cl)cc1Cl	11	9	nt	-1	nt	0.9
OCCCc1nc2n(n1)C(c1cccs1)C=C(c1ccc(Br)cc1)N2 (configuration not stated)	61*	19	nt	2	nt	0.8
CC(CO)Nc1nc(SCc2ccccc2)nc2sc3c(c12)CCC3 (configuration not stated)	75*	20	nt	-2	-0.089	0.8
CC1=NN(C(=O)CCc2ccc3c(c2)OCO3)C(O)(C(F)(F)F)C1 (configuration not stated)	2	11	1.8	-5	-0.72	0.9
CC1CC2(CCCC2)N(C(=O)c2ccccc2)Cc2ccccc21 (configuration not stated)	72*	14	-0.97	13	0.061	0.9
CC(C)(C)C(=O)NCCCc1nc2ccccc2n1CCCOc1ccc(Cl)cc1	-2	18	nt	20	-1.7	0.8
Cc1[nH]n(-c2ccccc2)c(=O)c1C(=O)c1ccc([N+](=O)[O-])cc1	5	12	-0.42	-7	0.48	0.9
Cc1cc(N/N=C/c2ccccc2O)nc(-c2ccccc2O)n1	69*	20	0.028	53*	0.43	0.8
Cc1nc(C)c(C(=O)N/N=C/c2cc(Br)ccc2O)s1	nt	nt	nt	nt	0.58	nt
COc1ccccc1-c1cc(=O)c2c(O)ccc([N+](=O)[O-])c2o1	nt	nt	nt	nt	-0.13	nt
CC1(C)CC(=O)C2=C(C1)NC(SCC(N)=O)=C(C#N)C21CCCCC1	-5	-4	nt	5	-1.1	1
CN1/C(=C\C(=S)NC(=O)c2ccccc2Cl)C(C)(C)c2ccccc21	58	18	1.3	45	0.83	0.8
Cc1ccc(NS(=O)(=O)c2cc([N+](=O)[O-])ccc2N/N=C/c2sc(N3CCOCC3)nc2-c2ccccc2)c(C)c1	nt	nt	nt	nt	0.91	nt
SMILES	WT yeast gro inh	Diaph inh CS	ROMK mod	L major viab	Cl transport mod	Diaphorase act
CCn1c(COc2cccc3cccnc23)nnc1SC(F)F	1	-5	0.0098	83*	0.34	1.1
O=c1nc2ccccc2c2n1CC(CN1CCN(C(c3ccccc3)c3ccccc3)CC1)N2 (configuration not stated)	36	16	-0.56	66*	1.2	0.8
COc1cnc(-c2ccccc2)nc1Oc1ccc(Cl)cc1C	-6	-5	-0.53	-7	0.02	1
O=S(=O)(NC1CCCCC1Sc1ncccn1)c1ccccc1 (configuration not stated)	-17	-2	-0.025	65*	-0.39	1
CS(=O)(=O)Nc1ccc(C2=NN(C(=O)c3ccco3)C(c3ccccc3)C2)cc1 (configuration not stated)	-14	14	0.12	68*	-0.56	0.9
c1ccc(C2C/C(=N\N3CCOCC3)c3ccccc3O2)cc1 (configuration not stated)	-8	11	0.22	0	0.22	0.9
O=C(CNCc1ccccn1)Nc1cc(S(=O)(=O)N2CCCCC2)ccc1Cl	1	17	-0.12	-1	-1.3	0.8
COc1ccc(S(=O)(=O)N2CCC(N3CCN(Cc4ccccc4)CC3)CC2)cc1	-4	14	-0.47	87*	-1.9	0.9
O=C(/C=C/C=C/c1ccccc1)c1ccco1	nt	nt	nt	nt	-3.8	nt
Cc1ccccc1-n1c(C)nnc1SCC(=O)NNC(=O)c1ccccc1	9	-1	nt	-7	-0.43	1
O=C(NC(=S)NC(c1ccccc1)c1ccncc1)c1ccccc1 (configuration not stated)	27	23	nt	45	-2.3	0.8
CCOc1ccc2c(c1)OC(c1ccc(OC)cc1)(C(F)(F)F)NC2=O (configuration not stated)	40	22	nt	100*	-0.53	0.8
CCc1cc2c(=O)n(CCC(C)C)c(=S)[nH]c2s1	31	56*	9.7*	-1	73*	0.4
CC(C)(C)c1ccc(CN2C(=O)CSC2=O)cc1	5	4	0.42	-1	0.38	1
COc1ccc(C2CC(=O)c3cnn(-c4nc(C)cc(C)n4)c3C2)cc1 (configuration not stated)	11	0	-0.014	78*	0.83	1
CCOP(=O)(O)c1cccc(OCCOCCOc2cccc(P(=O)(O)OCC)c2)c1	4	11	0.18	-3	-0.48	0.9
CCN(CC)S(=O)(=O)c1ccc(N2CCCCC2)c(C(=O)Nc2ccccc2N2CCOCC2)c1	9	17	-3.6*	40	-0.52	0.8
COc1ccc(OCCSCc2nnc(NC(=O)Nc3ccc(Cl)cc3)s2)cc1	1	7	0.88	-1	-0.075	0.9
CCCSc1nnc(-c2cccc(S(=O)(=O)N(C)C)c2)n1-c1cc(OC)ccc1OC	-3	32	-0.18	53*	0.055	0.7
O/N=C/c1ccc(-c2cc(Cl)ccc2Cl)o1	-10	-1	nt	67*	-1.7	1
CCc1cc2c(=O)n(Cc3ccco3)c(SCC(=O)N(C)C3CCS(=O)(=O)C3)nc2s1 (configuration not stated)	-14	-10	-0.069	10	0.18	1.1
COC(=O)c1sccc1NC(=S)N1CCN(c2cccc(C)c2C)CC1	74*	8	0.43	0	-0.003	0.9
CCN1CCCC1CNC(=O)CSCc1nc(-c2ccccc2C)oc1C (configuration not stated)	-2	2	0.6	99*	nt	1
CCOC(=O)c1c(C)n(C)c2cc(OCCN(CC)CC)ccc12	2	18	nt	5	nt	0.8
C=C(C)[C@@H]1CC=C(CN2CCC(N3CCC(C(=O)N4CCCC4)CC3)CC2)CC1	19	6	-0.77	79*	-0.66	0.9

Screening data (PubChem BioAssay)
